Reference: ChEMBL document CHEMBL3632581, “Dimers of Melampomagnolide B Exhibit Potent Anticancer Activity against Hematological and Solid Tumor Cells” (J Med Chem, 2015)

Experiments:
OVCAR-8 = assay: Cytotoxicity against human OVCAR8 cells after 48 hrs by SRB assay; format: functional; settings: OVCAR-8, 48 h
How it was run: (§1)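 NCI-60 five-dose screen at 10−8 to 10−4 M. Cells were plated at 5,000–40,000/well in RPMI 1640 with 5% FBS and 2 mM L-glutamine, then preincubated 24 h, and time-zero plates were TCA-fixed. Compound was added from DMSO stocks and exposed 48 h at 37 °C. Cells were TCA-fixed, SRB-stained, and read at 515 nm. LC50 is the concentration halving the cell population through cell death.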

Malme-3M = assay: Cytotoxicity against human MALME-3M cells after 48 hrs by SRB assay; format: functional; how it was run: as §1
OVCAR-4 = assay: Cytotoxicity against human OVCAR4 cells after 48 hrs by SRB assay; format: functional; settings: OVCAR-4, 48 h; how it was run: as §1
RXF 393 = assay: Cytotoxicity against human RXF393 cells after 48 hrs by SRB assay; format: functional; settings: RXF 393, 48 h; how it was run: as §1
MDA-MB-468 = assay: Cytotoxicity against human MDA-MB-468 cells after 48 hrs by SRB assay; format: functional; settings: MDA-MB-468, 48 h; how it was run: as §1
SF-295 = assay: Cytotoxicity against human SF295 cells after 48 hrs by SRB assay; format: functional; settings: SF-295, 48 h; how it was run: as §1
SK-MEL-5 = assay: Cytotoxicity against human SK-MEL-5 cells after 48 hrs by SRB assay; format: functional; settings: SK-MEL-5, 48 h; how it was run: as §1
SK-OV-3 = assay: Cytotoxicity against human SKOV3 cells after 48 hrs by SRB assay; format: functional; settings: SK-OV-3, 48 h; how it was run: as §1
PC-3 = assay: Cytotoxicity against human PC3 cells after 48 hrs by SRB assay; format: functional; settings: PC-3, 48 h; how it was run: as §1
[1] = Cytotoxicity against hematopoietic progenitor cells isolated from human umbilical cord blood by annexin V staining-based flow cytometric analysis; format: cell-based
How it was run: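 Cord-blood mononuclear cells from Ficoll-Paque were plated in serum-free medium, with drug from a DMSO stock (≤0.5% DMSO final). Cells were stained for CD34, CD45 and annexin V. The non-apoptotic fraction (annexin V-negative within the CD34+CD45dim compartment) was normalized to vehicle, and EC50 was fitted where possible. Triplicate.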

SK-MEL-2 = assay: Cytotoxicity against human SK-MEL-2 cells after 48 hrs by SRB assay; format: functional; settings: SK-MEL-2, 48 h; how it was run: as §1
HCT-116 = assay: Cytotoxicity against human HCT116 cells after 48 hrs by SRB assay; format: functional; settings: HCT-116, 48 h; how it was run: as §1
[2] = Antileukemic activity against human AML05 cells after 24 hrs by annexin V/7-AAD staining-based flow cytometric analysis; format: functional, cell-based
How it was run: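 Primary AML specimens from consenting donors, isolated by Ficoll-Paque gradient and sometimes cryopreserved. Cells were held 1 h in serum-free IMDM with 20% BIT 9500, LDL and β-mercaptoethanol before drug (DMSO stock diluted in PBS, ≤0.5% DMSO final). Exposure was 24 h over 0.5-10 μM. Annexin V/7-AAD double-negative cells, normalized to vehicle, gave the EC50. Run in triplicate.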

786-0 = assay: Cytotoxicity against human 786-0 cells after 48 hrs by SRB assay; format: functional; settings: 786-0, 48 h; how it was run: as §1
[3] = Cytotoxicity against human NCI-ADR-RES cells after 48 hrs by SRB assay; format: functional; how it was run: as §1
RPMI-8226 = assay: Cytotoxicity against human RPMI8226 cells after 48 hrs by SRB assay; format: functional; settings: RPMI-8226, 48 h; how it was run: as §1
SK-MEL-28 = assay: Cytotoxicity against human SK-MEL-28 cells after 48 hrs by SRB assay; format: functional; settings: SK-MEL-28, 48 h; how it was run: as §1
M14 = assay: Cytotoxicity against human M14 cells after 48 hrs by SRB assay; format: functional; settings: M14, 48 h; how it was run: as §1
TK-10 = assay: Cytotoxicity against human TK10 cells after 48 hrs by SRB assay; format: functional; settings: TK-10, 48 h
How it was run: (§2)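 NCI-60 screen: cells grown in RPMI 1640 with 5% FBS and 2 mM L-glutamine, plated at 5,000–40,000 cells/well by doubling time, and preincubated 24 h at 37 °C before drug. Drug was diluted from DMSO stock and given at five concentrations, 10−4 to 10−8 M, for 48 h. Cells fixed with cold TCA, SRB stained, OD read at 515 nm against time-zero and vehicle plates. LC50 taken as the concentration that halves cell population through cell death.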

[4] = Potency index, ratio of parthenolide EC50 to compound EC50 for human M9-ENL1 cells; format: functional
ACHN = assay: Cytotoxicity against human ACHN cells after 48 hrs by SRB assay; format: functional; how it was run: as §1
K562 = assay: Cytotoxicity against human K562 cells after 48 hrs by SRB assay; format: functional; settings: K562, 48 h; how it was run: as §1
NCI-H460 = assay: Cytotoxicity against human NCI-H460 cells after 48 hrs by SRB assay; format: functional; settings: NCI-H460, 48 h; how it was run: as §1
UACC-257 = assay: Cytotoxicity against human UACC257 cells after 48 hrs by SRB assay; format: functional; settings: UACC-257, 48 h; how it was run: as §2
MCF7 = assay: Cytotoxicity against human MCF7 cells after 48 hrs by SRB assay; format: functional; settings: MCF7, 48 h
How it was run: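 NCI-60 screen: cells in RPMI 1640 with 5% FBS and 2 mM L-glutamine, preincubated 24 h at 37 °C. Compound was then added for 48 h at five concentrations (10−4 to 10−8 M). Cells were fixed with cold TCA and stained with 0.4% SRB in 1% acetic acid, and OD read at 515 nm. GI50 is the concentration halving net protein increase versus control.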

OVCAR-5 = assay: Cytotoxicity against human OVCAR5 cells after 48 hrs by SRB assay; format: functional; settings: OVCAR-5, 48 h; how it was run: as §1
NCI-H23 = assay: Cytotoxicity against human NCI-H23 cells after 48 hrs by SRB assay; format: functional; settings: NCI-H23, 48 h; how it was run: as §1
[5] = Antileukemic activity against human M9-ENL1 cells after 24 hrs by annexin V/7-AAD staining-based flow cytometric analysis; format: functional, cell-based
How it was run: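 M9-ENL1 cells in alpha-MEM with 5% human plasma, 20% FBS, SCF, IL-3, IL-7 and FLT3. Drug came from a DMSO stock diluted in PBS (≤0.5% DMSO final), for 24 h over 0.5-10 μM. Cells negative for both annexin V and 7-AAD were taken as non-apoptotic and normalized to vehicle. EC50 read from dose-response curves, triplicate.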

A549 = assay: Cytotoxicity against human A549 cells after 48 hrs by SRB assay; format: functional; settings: A549, 48 h; how it was run: as §1
[6] = read-out: LC50 (the source's name)

## C=C1C(=O)O[C@H]2[C@H]1CC/C(COC(=O)NCCCCNC(=O)OC/C1=C/CC[C@@]3(C)O[C@H]3[C@H]3OC(=O)C(=C)[C@@H]3CC1)=C\CC[C@@]1(C)O[C@@H]21
OVCAR-8
  GI50: 2.18 µM
OVCAR-8; [6]
  CC50: 40.2 µM
Malme-3M
  GI50: 0.45 µM
Malme-3M; [6]
  CC50: 8.43 µM
OVCAR-4
  GI50: 1.77 µM
OVCAR-4; [6]
  CC50: 30.5 µM
RXF 393
  GI50: 1.44 µM
RXF 393; [6]
  CC50: 7.84 µM
MDA-MB-468
  GI50: 0.42 µM
  LC50: 7.76 µM
SF-295
  GI50: 13 µM
SF-295; [6]
  CC50: 57.7 µM
SK-MEL-5
  GI50: 3.33 µM
SK-MEL-5; [6]
  CC50: 41.4 µM
SK-OV-3
  GI50: 12.7 µM
SK-OV-3; [6]
  CC50: 50.4 µM
PC-3
  GI50: 2.55 µM
  LC50 (concentration killing half the cell population): 30.5 µM
[1]
  EC50: > 10 µM
SK-MEL-2
  GI50: 1.77 µM
SK-MEL-2; [6]
  CC50: 29.3 µM
HCT-116
  GI50: 1.12 µM
HCT-116; [6]
  CC50: 6.19 µM
[2]
  EC50: 2 µM
786-0
  GI50: 1.99 µM
786-0; [6]
  CC50: 9.11 µM
[3]
  GI50: 37.7 µM
[3]; [6]
  CC50: > 100 µM
RPMI-8226
  GI50: 0.54 µM
RPMI-8226; [6]
  CC50: > 100 µM
SK-MEL-28
  GI50: 0.52 µM
SK-MEL-28; [6]
  CC50: 8.08 µM
M14
  GI50: 1.97 µM
M14; [6]
  CC50: 16.3 µM
TK-10
  GI50: 1.61 µM
TK-10; [6]
  CC50: 11.3 µM
[4]
  Ratio EC50: 2
ACHN
  GI50: 3.44 µM
ACHN; [6]
  CC50: 39.8 µM
K562
  GI50: 0.66 µM
K562; [6]
  CC50: > 100 µM
NCI-H460
  GI50: 4.61 µM
NCI-H460; [6]
  CC50: 60.7 µM
UACC-257
  GI50: 1.68 µM
UACC-257; [6]
  CC50: 22.9 µM
MCF7
  GI50: 0.38 µM
OVCAR-5
  GI50: 1.75 µM
OVCAR-5; [6]
  CC50: 7.79 µM
NCI-H23
  GI50: 2.18 µM
NCI-H23; [6]
  CC50: 30.4 µM
[5]
  EC50: 1.5 µM
A549
  GI50: 8.02 µM
A549; [6]
  CC50: 58.7 µM
